Apaf1 activ = human Apaf-1 activation. AID 489031. 330,000 tested, 0.31% active. activity change, negative = activation, % at 20 µM. O14727. Apaf-1 apoptosome caspase-3 activation, DEVD-Rh110 fluorescence; active compounds read low;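 active = activity change at or below -40% at 20 µM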
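Schedule: 30 min preincubation, 50 min reaction, room temperature / System: biochemical Apaf-1 apoptosome reconstitution / Medium: 20 mM HEPES pH 7.5 with CHAPS, BSA / Evaluation: Caspase-3 cleavage activity downstream of Apaf-1 activation / Detection: Caspase-3-released Rh110 fluorescence, 540 nm emission, 480 nm excitation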
Rh110 act interf = Rh110 signal interference in Apaf-1 activator counter-screen; shares compounds with Apaf1 activ; Rh110 fluorescence interference, quenched caspase reaction, Ex480/Em540; fluorescence interference (activity change), % at 20 µM, hits read low; 980 tested, under 10 active;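 active = mean activity change at or below -40% when tested at 20 µM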
Apaf-1 act conf2 = confirmation of human Apaf-1 activators; shares compounds with Apaf1 activ; 980 tested, 5% active; activity change, negative = activation, % at 20 µM; reconstituted apoptosome caspase-3 activity, DEVD-Rh110 fluorescence; active compounds read low; AID 504617;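 active = mean activity change at or below -40%, meaning activation of 40% or more, at 20 µM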
Apaf1 act interf = shows fluorescence interference in the Apaf-1 activator assay format; shares compounds with Apaf1 activ; fluorescence interference counterscreen; EC50, µM; 55 tested, under 10 active; AID 588592; call rule not given here
An asterisk follows results filed as active; . = not tested or not shown. The list is a sample of the results.

SMILES	Apaf1 activ	Rh110 act interf	Apaf-1 act conf2	others
COc1ccc(/C=C2/C(=O)N(c3ccccc3)N=C2C)cc1Br	87	.	.
Cc1ccc(NC(=O)CNCc2ccccc2)cc1Br	-48*	11	-9
Nc1cccnc1Sc1cccc(Cl)c1	76	.	.
c1ccc(-c2c(-c3ccccc3)n(Cc3ccco3)c3ncnc(NCCCn4ccnc4)c23)cc1	42	.	.
CCCCC(CC)COC(=O)C(C#N)=C(c1ccccc1)c1ccccc1 (stereo not given)	-232*	1	3
Cc1ccc(OCC(=O)N/N=C\c2c(C)n(C)c3ccccc23)c([N+](=O)[O-])c1	42	.	.
CN(Cc1ccccc1)c1oc(-c2ccco2)nc1C#N	41	.	.
COc1ccc(CNCC(O)(c2ccc(Cl)cc2)c2ccc(Cl)cc2)cc1OC	42	.	.
CCNC1=C(Cl)C(=O)c2ccccc2C1=O	51	.	.
O=C(Nc1ccccc1O)c1ccc2c(c1)C(=O)N(Cc1ccco1)C2=O	-93*	-9	5
FC(F)(F)c1cc(CCN2CCNC[C@@H]2c2ccccc2)cc(C(F)(F)F)c1	61	.	.
CCc1cc[n+](C2=C([O-])c3ccccc3C(=O)/C2=N\S(=O)(=O)c2cccs2)cc1	68	.	.
C#CCOCCOCCOCCNc1nc(N2CCN(C(=O)CCCCCCCCCCNC(=O)[C@H](CCCCN)n3cc(C)nn3)CC2)nc(N2CCN(C(=O)CCCCCCCCCCNC(=O)[C@@H]([C@H](C)O)n3cc(C)nn3)CC2)n1	54	.	.
CCc1ccccc1N1CSC2=C(C#N)C(c3cc(OC)c(OC)cc3OC)CC(=O)N2C1 (stereo not given)	43	.	.
COc1ccc(-n2nc(C(=O)NCC(=O)NC3CCCCCC3)c3ccccc3c2=O)c(OC)c1	48	.	.
CCCN(CC(=O)Nc1ccccc1C)C(=O)CCCOc1ccc(Br)cc1	53	.	.
C[C@H](CCC(=O)NCC(=O)O)[C@H]1CC[C@H]2[C@@H]3[C@H](O)C[C@@H]4C[C@H](O)CC[C@]4(C)[C@H]3C[C@H](O)[C@]12C	-9	.	.
CCC(CO)Oc1cc(NCc2ccccc2OC)c2ncn(C(C)C)c2c1 (stereo not given)	61	.	.
CSc1ccc(C=NNc2ccc(S(=O)(=O)Nc3ccccc3C(=O)O)cc2[N+](=O)[O-])cc1	-90*	11	-133*	Apaf1 act interf=>100
COCCOC(=O)c1[nH]c2c(c1C)C(=O)C(C(=O)OC)C(C)C2 (stereo not given)	-68*	-3	10
CCCCCCCCCCC[N+](C)(C)CC/C=C1/c2ccccc2Sc2ccc(Cl)cc21	75	.	.
Nc1c(C(=O)NCc2ccc3c(c2)OCO3)c2nc3ccccc3nc2n1CCCN1CCOCC1	90	.	.
COc1ccc(C2CC(=O)c3cnc(NC(=O)c4ccco4)nc3C2)cc1 (stereo not given)	-139*	-7	6
O=C(NNC(=O)C1CC1)c1ccccc1[N+](=O)[O-]	-60*	0	9
CN(Cc1nccs1)C(=O)CC1C(=O)NCCN1Cc1ccc(-c2ccccc2)cc1 (stereo not given)	-330*	6	15
SMILES	Apaf1 activ	Rh110 act interf	Apaf-1 act conf2	others
CC1CCN(C(=O)CSc2nnc(Cn3c(=O)sc4ccccc43)n2C)CC1	43	.	.
CCCCN(C(=O)c1cccc(S(=O)(=O)N2CCOCC2)c1)c1c(N)n(CCC)c(=O)[nH]c1=O	-84*	0	5
CC(C)[C@H](CN1CCC[C@H]1CN1C(N)=NC[C@H]1C(C)C)N1C[C@@H](Cc2ccccc2)N(CCCC2CCCC2)C1=N	63	.	.
Cc1cccc(NC2=C(NC(=O)c3ccccc3)C(=O)c3ccccc3C2=O)c1	73	.	.
COc1ccc(CNC[C@@H](CCCCN(C)Cc2ccc(OC)cc2)N2C[C@H](c3ccccc3)N(CCc3ccc(Cl)c(Cl)c3)C(=O)C2=O)cc1	49	.	.
COc1ccc(/C=N/Nc2cc(N3CCCC3)nc(N3CCCC3)n2)cc1	93	.	.
COc1ccccc1-c1nnc(C2CCN(S(=O)(=O)c3cccc([N+](=O)[O-])c3)CC2)o1	-53*	0	8
O=C(Nc1ccccc1)Oc1ccc[nH]c1=O	61	.	.
C=C(C)C(=O)Nc1ccc2c(c1)OCCOCCOCCO2	-447*	.	.
C=CCn1c(NC(=O)c2ccc(Br)o2)c(S(=O)(=O)c2ccccc2)c2nc3ccccc3nc21	63	.	.
C=C(C)C(=O)Nc1cccc(C2=NOC3(C2)C[C@H](C(N)=O)N(C(=O)c2ccccc2)C3)c1 (stereo not given in full)	-64*	-7	-59*	Apaf1 act interf=>100
CCOc1cc(/C=C/c2nc3cc(C)c(C)cc3s2)ccc1OCC(=O)N1CCOCC1	45	.	.

High-throughput results (PubChem)
